Assay results published in ChEMBL document CHEMBL1268908, “Design, synthesis, radiolabeling, and in vivo evaluation of carbon-11 labeled N-[2-[4-(3-cyanopyridin-2-yl)piperazin-1-yl]ethyl]-3-methoxybenzamide, a potential positron emission tomography tracer for the dopamine D(4) receptors” (J Med Chem, 2010).

Assays:
[1] = Biodistribution in rhesus monkey cerebellum at 150.3 MBq, iv after 0.75 mins; format: ADME, organism-based, Macaca mulatta; settings: in vivo, 45 s
Method in brief: (§1)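 Male rhesus monkey under ketamine (10 mg/kg im) with head fixation. After a 20 min 68Ge-68Ga transmission scan, the [11C]-labelled tracer in saline (pH 7.4) was injected iv, at 2.9 TBq/μmol specific radioactivity at injection. A dynamic 3D PET scan followed over 90 min (6×0.5, 7×1, 20×2, 8×5 min frames). Regions were defined on T1-weighted 1.5 T MRI, and uptake is given as %ID/mL.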

Striatum [2] = assay: Biodistribution in rhesus monkey striatum at 150.3 MBq, iv after 1.25 mins; format: ADME, organism-based, Macaca mulatta; settings: in vivo, 75 s
[3] = Biodistribution in rhesus monkey occipital lobe at 150.3 MBq, iv after 2.25 mins; format: ADME, organism-based, Macaca mulatta; settings: in vivo, 135 s
Method in brief: (§2)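 Male rhesus monkey under ketamine 10 mg/kg im, head fixed; 20 min 68Ge-68Ga transmission scan, then 90 min dynamic 3D PET (6×0.5, 7×1, 20×2, 8×5 min frames) after iv [11C]-labelled tracer in saline, specific radioactivity about 2.9 TBq/μmol at injection. Regions defined on T1-weighted MRI; uptake expressed as % injected dose per mL.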

[4] = Biodistribution in rhesus monkey cingulate cortex at 150.3 MBq, iv after 3.5 mins; format: ADME, organism-based, Macaca mulatta; settings: in vivo; method in brief: as §1
[5] = Biodistribution in rhesus monkey cerebellum at 150.3 MBq, iv after 3.5 mins; format: ADME, organism-based, Macaca mulatta; settings: in vivo; method in brief: as §1
[6] = Biodistribution in rhesus monkey cingulate cortex at 150.3 MBq, iv after 4.5 mins; format: ADME, organism-based, Macaca mulatta; settings: in vivo, 0.075 h; method in brief: as §1
Striatum [7] = assay: Biodistribution in rhesus monkey striatum at 150.3 MBq, iv after 4.5 mins; format: ADME, organism-based, Macaca mulatta; settings: in vivo, 0.075 h
[8] = Biodistribution in rhesus monkey cerebellum at 150.3 MBq, iv after 4.5 mins; format: ADME, organism-based, Macaca mulatta; settings: in vivo, 0.075 h; method in brief: as §1
[9] = Biodistribution in rhesus monkey occipital lobe at 150.3 MBq, iv after 4.5 mins; format: ADME, organism-based, Macaca mulatta; settings: in vivo, 0.075 h; method in brief: as §2
Hippocampus [10] = assay: Biodistribution in rhesus monkey hippocampus at 150.3 MBq, iv after 5.5 mins; format: ADME, organism-based, Macaca mulatta; settings: in vivo; method in brief: as §2
[11] = Biodistribution in rhesus monkey cingulate cortex at 150.3 MBq, iv after 5.5 mins; format: ADME, organism-based, Macaca mulatta; settings: in vivo
Method in brief: (§3)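 Single male rhesus monkey anesthetized with ketamine 10 mg/kg im, head fixed. Attenuation correction by 20 min 68Ge-68Ga transmission scan. [11C]-tracer in saline (pH 7.4) given iv, specific radioactivity 2.9 TBq/μmol at injection. Dynamic 3D PET emission scan over 90 min in frames of 0.5 to 5 min. MRI T1 images used to define VOIs. Uptake expressed as […].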

Hippocampus [12] = assay: Biodistribution in rhesus monkey hippocampus at 150.3 MBq, iv after 13 mins; format: ADME, organism-based, Macaca mulatta; settings: in vivo; method in brief: as §3
[13] = Biodistribution in rhesus monkey entorhinal cortex at 150.3 MBq, iv after 15 mins; format: ADME, organism-based, Macaca mulatta; settings: in vivo, 0.25 h; method in brief: as §3
[14] = Biodistribution in rhesus monkey retina at 150.3 MBq, iv after 19 mins; format: ADME, organism-based, Macaca mulatta; settings: in vivo
[15] = Biodistribution in rhesus monkey cingulate cortex at 150.3 MBq, iv after 21 mins; format: ADME, organism-based, Macaca mulatta; settings: in vivo, 0.35 h; method in brief: as §1
[16] = Biodistribution in rhesus monkey entorhinal cortex at 150.3 MBq, iv after 21 mins; format: ADME, organism-based, Macaca mulatta; settings: in vivo, 0.35 h; method in brief: as §3
[17] = Biodistribution in rhesus monkey retina at 150.3 MBq, iv after 23 mins; format: ADME, organism-based, Macaca mulatta; settings: in vivo
[18] = Biodistribution in rhesus monkey entorhinal cortex at 150.3 MBq, iv after 25 mins; format: ADME, organism-based, Macaca mulatta; settings: in vivo; method in brief: as §3
[19] = Biodistribution in rhesus monkey cerebellum at 150.3 MBq, iv after 25 mins; format: ADME, organism-based, Macaca mulatta; settings: in vivo; method in brief: as §1
[20] = Biodistribution in rhesus monkey retina at 150.3 MBq, iv after 25 mins; format: ADME, organism-based, Macaca mulatta; settings: in vivo
[21] = Biodistribution in rhesus monkey cingulate cortex at 150.3 MBq, iv after 27 mins; format: ADME, organism-based, Macaca mulatta; settings: in vivo, 0.45 h; method in brief: as §1
[22] = Biodistribution in rhesus monkey entorhinal cortex at 150.3 MBq, iv after 27 mins; format: ADME, organism-based, Macaca mulatta; settings: in vivo, 0.45 h; method in brief: as §3
[23] = Biodistribution in rhesus monkey cerebellum at 150.3 MBq, iv after 29 mins; format: ADME, organism-based, Macaca mulatta; settings: in vivo; method in brief: as §1
[24] = Biodistribution in rhesus monkey occipital lobe at 150.3 MBq, iv after 31 mins; format: ADME, organism-based, Macaca mulatta; settings: in vivo; method in brief: as §2
Striatum [25] = assay: Biodistribution in rhesus monkey striatum at 150.3 MBq, iv after 33 mins; format: ADME, organism-based, Macaca mulatta; settings: in vivo, 0.55 h
[26] = Biodistribution in rhesus monkey retina at 150.3 MBq, iv after 33 mins; format: ADME, organism-based, Macaca mulatta; settings: in vivo, 0.55 h
[27] = Biodistribution in rhesus monkey entorhinal cortex at 150.3 MBq, iv after 35 mins; format: ADME, organism-based, Macaca mulatta; settings: in vivo; method in brief: as §3
Striatum [28] = assay: Biodistribution in rhesus monkey striatum at 150.3 MBq, iv after 39 mins; format: ADME, organism-based, Macaca mulatta; settings: in vivo, 0.65 h
Hippocampus [29] = assay: Biodistribution in rhesus monkey hippocampus at 150.3 MBq, iv after 43 mins; format: ADME, organism-based, Macaca mulatta; settings: in vivo; method in brief: as §2
[30] = Biodistribution in rhesus monkey occipital lobe at 150.3 MBq, iv after 43 mins; format: ADME, organism-based, Macaca mulatta; settings: in vivo
Method in brief: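 A male rhesus monkey was anaesthetised with ketamine 10 mg/kg im and placed in a head fixation device. A 20 min 68Ge-68Ga transmission scan was run for attenuation correction. Radiotracer in saline (pH 7.4) was given iv, about 52 pmol (18 ng), at 2.9 TBq/μmol at injection. A dynamic 3D PET scan followed for 90 min. Regional VOIs were defined on a T1-weighted MRI, with uptake expressed as %ID/mL.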

Hippocampus [31] = assay: Biodistribution in rhesus monkey hippocampus at 150.3 MBq, iv after 47 mins; format: ADME, organism-based, Macaca mulatta; settings: in vivo; method in brief: as §2
[32] = Biodistribution in rhesus monkey entorhinal cortex at 150.3 MBq, iv after 47 mins; format: ADME, organism-based, Macaca mulatta; settings: in vivo; method in brief: as §3
Striatum [33] = assay: Biodistribution in rhesus monkey striatum at 150.3 MBq, iv after 47 mins; format: ADME, organism-based, Macaca mulatta; settings: in vivo
[34] = Biodistribution in rhesus monkey retina at 150.3 MBq, iv after 47 mins; format: ADME, organism-based, Macaca mulatta; settings: in vivo
Striatum [35] = assay: Biodistribution in rhesus monkey striatum at 150.3 MBq, iv after 49 mins; format: ADME, organism-based, Macaca mulatta; settings: in vivo
Hippocampus [36] = assay: Biodistribution in rhesus monkey hippocampus at 150.3 MBq, iv after 67.5 mins; format: ADME, organism-based, Macaca mulatta; settings: in vivo, 1.125 h; method in brief: as §2
Striatum [37] = assay: Biodistribution in rhesus monkey striatum at 150.3 MBq, iv after 87.5 mins; format: ADME, organism-based, Macaca mulatta; settings: in vivo
Hippocampus [38] = assay: Biodistribution in rhesus monkey hippocampus at 150.3 MBq, iv after 2.75 mins; format: ADME, organism-based, Macaca mulatta; settings: in vivo, 165 s; method in brief: as §3
Hippocampus [39] = assay: Biodistribution in rhesus monkey hippocampus at 150.3 MBq, iv after 8.5 mins; format: ADME, organism-based, Macaca mulatta; settings: in vivo; method in brief: as §2
[40] = Biodistribution in rhesus monkey cingulate cortex at 150.3 MBq, iv after 8.5 mins; format: ADME, organism-based, Macaca mulatta; settings: in vivo; method in brief: as §3
Striatum [41] = assay: Biodistribution in rhesus monkey striatum at 150.3 MBq, iv after 8.5 mins; format: ADME, organism-based, Macaca mulatta; settings: in vivo
[42] = Biodistribution in rhesus monkey entorhinal cortex at 150.3 MBq, iv after 52.5 mins; format: ADME, organism-based, Macaca mulatta; settings: in vivo, 0.875 h; method in brief: as §3
Striatum [43] = assay: Biodistribution in rhesus monkey striatum at 150.3 MBq, iv after 52.5 mins; format: ADME, organism-based, Macaca mulatta; settings: in vivo, 0.875 h
[44] = Biodistribution in rhesus monkey retina at 150.3 MBq, iv after 72.5 mins; format: ADME, organism-based, Macaca mulatta; settings: in vivo
[45] = Biodistribution in rhesus monkey cerebellum at 150.3 MBq, iv after 17 mins; settings: in vivo

- Drug uptake [1]: 56.67 kBq/ml
- Drug uptake (Striatum [2]): 60.2 kBq/ml
- Drug uptake [3]: 44.53 kBq/ml
- Drug uptake [4]: 42.88 kBq/ml
- Drug uptake [5]: 38.562 kBq/ml
- Drug uptake [6]: 39.8367 kBq/ml
- Drug uptake (Striatum [7]): 42.26 kBq/ml
- Drug uptake [8]: 34.76 kBq/ml
- Drug uptake [9]: 33.71 kBq/ml
- Drug uptake (Hippocampus [10]): 39.36 kBq/ml
- Drug uptake [11]: 36.57 kBq/ml
- Drug uptake (Hippocampus [12]): 23.13 kBq/ml
- Drug uptake [13]: 22.26 kBq/ml
- Drug uptake [14]: 53.57 kBq/ml
- Drug uptake [15]: 17.1 kBq/ml
- Drug uptake [16]: 19.46 kBq/ml
- Drug uptake [17]: 54.68 kBq/ml
- Drug uptake [18]: 17.3 kBq/ml
- Drug uptake [19]: 15.53 kBq/ml
- Drug uptake [20]: 56.02 kBq/ml
- Drug uptake [21]: 15.6843 kBq/ml
- Drug uptake [22]: 14.48 kBq/ml
- Drug uptake [23]: 14.54 kBq/ml
- Drug uptake [24]: 12.89 kBq/ml
- Drug uptake (Striatum [25]): 14.6624 kBq/ml
- Drug uptake [26]: 57.47 kBq/ml
- Drug uptake [27]: 11.33 kBq/ml
- Drug uptake (Striatum [28]): 11.52 kBq/ml
- Drug uptake (Hippocampus [29]): 10.83 kBq/ml
- Drug uptake [30]: 9.37 kBq/ml
- Drug uptake (Hippocampus [31]): 9.35 kBq/ml
- Drug uptake [32]: 11.44 kBq/ml
- Drug uptake (Striatum [33]): 10.6 kBq/ml
- Drug uptake [34]: 57.02 kBq/ml
- Drug uptake (Striatum [35]): 10.09 kBq/ml
- Drug uptake (Hippocampus [36]): 8.799 kBq/ml
- Drug uptake (Striatum [37]): 8.125 kBq/ml
- Drug uptake (Hippocampus [38]): 47.34 kBq/ml
- Drug uptake (Hippocampus [39]): 30.9853 kBq/ml
- Drug uptake [40]: 30.4104 kBq/ml
- Drug uptake (Striatum [41]): 31.7 kBq/ml
- Drug uptake [42]: 9.01 kBq/ml
- Drug uptake (Striatum [43]): 10.06 kBq/ml
- Drug uptake [44]: 51.43 kBq/ml
- Drug uptake [45]: 18.41 kBq/ml
Structure (SMILES): [11CH3]Oc1cccc(C(=O)NCCN2CCN(c3ncccc3C#N)CC2)c1
